Test results published in ChEMBL document CHEMBL1141258, “Prismatomerin, a new iridoid from Prismatomeris tetrandra. Structure elucidation, determination of absolute configuration, and cytotoxicity” (J Nat Prod, 2007).
Calls of active or inactive are those of the source. No cut-off for these calls is given here.

Key:
[1] = system: DU-145; assay: Growth inhibition of human DU145 cells after 48 hrs by SRB assay; assay type: functional
In short: (§1)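 Run at NCI in the 60-human-tumor-cell-line anticancer screen. Each compound was tested at a minimum of five concentrations at 10-fold dilutions.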

[2] = system: MDA-MB-231; assay: Growth inhibition of human MDA-MB-231 cells after 48 hrs by SRB assay; assay type: functional; conditions: MDA-MB-231, 48 h
In short: (§2)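 NCI 60 human tumour cell line in vitro anticancer screen, run at NCI. Compound tested at a minimum of five concentrations in 10-fold dilutions per cell line.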

[3] = system: SW480; assay: Antiproliferative activity against human SW480 cells after 5 days by MTT assay; conditions: SW480, 120 h
[4] = system: SR; assay: Growth inhibition of human SR cells after 48 hrs by SRB assay; assay type: functional; in short: as §1
[5] = system: HCT-116; assay: Growth inhibition of human HCT116 cells after 48 hrs by SRB assay; assay type: functional; in short: as §1
[6] = system: SNB-19; assay: Growth inhibition of human SNB19 cells after 48 hrs by SRB assay; assay type: functional; conditions: SNB-19, 48 h; in short: as §1
[7] = system: SF-295; assay: Growth inhibition of human SF295 cells after 48 hrs by SRB assay; assay type: functional; in short: as §1
[8] = system: ACHN; assay: Growth inhibition of human ACHN cells after 48 hrs by SRB assay; assay type: functional; in short: as §2
[9] = system: SN12C; assay: Growth inhibition of human SN12C cells after 48 hrs by SRB assay; assay type: functional; in short: as §1
[10] = system: RPMI-8226; assay: Growth inhibition of human RPMI8226 cells after 48 hrs by SRB assay; assay type: functional; conditions: RPMI-8226, 48 h; in short: as §2
[11] = system: L929; assay: Antiproliferative activity against mouse L929 cells after 5 days by SRB assay; assay type: cell-based; conditions: L929, 120 h
[12] = Growth inhibition of human OVACAR3 cells after 48 hrs by SRB assay; assay type: functional; conditions: OVACAR3, 48 h; in short: as §1
[13] = system: K562; assay: Growth inhibition of human K562 cells after 48 hrs by SRB assay; assay type: functional; conditions: K562, 48 h; in short: as §2
[14] = system: TK-10; assay: Growth inhibition of human TK10 cells after 48 hrs by SRB assay; assay type: functional; conditions: TK-10, 48 h; in short: as §2
[15] = system: NCI/ADR-RES; assay: Growth inhibition of human NCI/ADR-RES cells after 48 hrs by SRB assay; assay type: functional; in short: as §2
[16] = system: UACC-257; assay: Growth inhibition of human UACC257 cells after 48 hrs by SRB assay; assay type: functional; conditions: UACC-257, 48 h; in short: as §2
[17] = system: NCI-H226; assay: Growth inhibition of human NCIH226 cells after 48 hrs by SRB assay; assay type: functional; conditions: NCI-H226, 48 h; in short: as §1
[18] = Antiproliferative activity against human KB31 cells after 5 days by MTT assay; conditions: KB 3-1, 120 h
[19] = system: M14; assay: Growth inhibition of human M14 cells after 48 hrs by SRB assay; assay type: functional; in short: as §1
[20] = system: U-251; assay: Growth inhibition of human U251 cells after 48 hrs by SRB assay; assay type: functional; conditions: U-251, 48 h; in short: as §1
[21] = read-out: Log LC50 (the source's name) (converted)

With `COC(=O)C1=CO[C@@H]2O[C@H]3/C(=C\c4ccc(O)cc4)C(=O)O[C@]34C=C[C@H]1[C@H]24` [PRISMATOMERIN] the Activity [1] was “inactive”, the GI50 ([1]; DU-145, 48 h) was 115 nM and the GI50 [2] was 162 nM. It also gave a CC50 [2, 21] of 851 nM, an IC50 [3] of 60 nM and a GI50 [4] of 10.5 nM. For the same molecule, the CC50 [4, 21] was over 100 µM, the TGI ([4]; read-out: Log TGI (converted)) was 468 nM and the Activity [5] was “inactive”. It also gave a GI50 ([5]; HCT-116, 48 h) of under 10 nM, a TGI ([5]; HCT-116, 48 h, read-out: Log TGI (converted)) of 100 nM and a GI50 [6] of 347 nM. The CC50 [6, 21] was 26.9 µM, the TGI ([6]; read-out: Log TGI (converted)) was 110 µM and the Activity [7] was “inactive”. The GI50 ([7]; SF-295, 48 h) was 589 nM, the GI50 [8] was under 10 nM and the CC50 [8, 21] was 2090 nM. For the same molecule, the GI50 [9] was 174 nM, the CC50 [9, 21] was 813 nM and the TGI ([9]; read-out: Log TGI (converted)) was 380 nM. It also gave a GI50 [10] of under 10 nM, a CC50 [10, 21] of over 100 µM and an IC50 [11] of 210 nM. For the same molecule, the GI50 [12] was 490 nM, the CC50 [12, 21] was 1700 nM and the TGI ([12]; read-out: Log TGI (converted)) was 562 nM. It also gave a GI50 [13] of under 10 nM, a CC50 [13, 21] of over 100 µM and a GI50 [14] of 288 nM. It also gave a CC50 [14, 21] of 3.98 µM, a GI50 [15] of 170 nM and a CC50 [15, 21] of 17.4 µM. For the same molecule, the GI50 [16] was 145 nM, the CC50 [16, 21] was 10 µM and the GI50 [17] was 174 nM. For the same molecule, the CC50 [17, 21] was 22.9 µM, the TGI ([17]; read-out: Log TGI (converted)) was 479 nM and the IC50 [18] was 410 nM. The Activity [19] was “inactive”, the GI50 ([19]; M14, 48 h) was 162 nM and the GI50 [20] was 295 nM.
